HCV core dimer: inhibitors of HCV core protein dimerization, primary screen, biochemical, TR-FRET, high-throughput; TR-FRET GST/Flag-core106 dimerization, 1536-well; inhibition, % at 5 µM; 300,000 compounds, 0.33% hits; AID 1899, 2009;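 active = inhibition above the mean of all tested compounds plus 3 SD, set per screening campaign, cut at about 45% in these data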
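System: GST/Flag-tagged HCV core106 proteins. Incubation: compound-protein-antibody incubation 4 h at 22.5 °C. Technique: HTRF with 340 nm excitation, 617/671 nm emission. Medium: KF-containing HEPES buffer, pH 7.45, DTT, CHAPS, BSA. Read-out: inhibition (%) from 671 over 617 nm ratio. Also added: Eu(K)-anti-GST 90 ng/mL plus XL665-anti-Flag 1 µg/mL.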
NadD inh: inhibitors of S. aureus NadD, primary screen, biochemical, colorimetric, uHTS; Nicotinate-nucleotide adenylyltransferase NadD (Staphylococcus aureus N315); inhibition, % at 20 µM; purified NadD enzyme, colorimetric absorbance read-out; 360,000 compounds, 0.78% hits; in the data active = inhibition above about 26%
rCAG RNA binder: binders of r(CAG) RNA repeats, primary screen, biochemical, fluorescence | r(CAG) RNA repeat, TO-PRO-1 dye displacement fluorescence | inhibition, % at 3 µM | 370,000 compounds, 1.3% hits | AID 651821, 2012;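 active = inhibition above the plate cutoff, the mean of all test compounds on that plate plus 3 SD, cut at about 35% in these data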;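 also: higher means more dye released from RNA so lower well fluorescence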
ABHD5 PLIN5 PPI: ABHD5-PLIN5 interaction inhibitors, primary screen, cell lysate, split luciferase complementation, luminescence. Perilipin-5 (Homo sapiens) + 1-acylglycerol-3-phosphate O-acyltransferase ABHD5 (Homo …. Split G. princeps luciferase complementation, 4 h. inhibition, % at 4 µM. 360,000 compounds, 0.78% hits;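 active = inhibition above the mean inhibition across every tested compound plus 3 SD, cut at about 22% in these data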
Target sequence (Q00G26 whole entry, looked up): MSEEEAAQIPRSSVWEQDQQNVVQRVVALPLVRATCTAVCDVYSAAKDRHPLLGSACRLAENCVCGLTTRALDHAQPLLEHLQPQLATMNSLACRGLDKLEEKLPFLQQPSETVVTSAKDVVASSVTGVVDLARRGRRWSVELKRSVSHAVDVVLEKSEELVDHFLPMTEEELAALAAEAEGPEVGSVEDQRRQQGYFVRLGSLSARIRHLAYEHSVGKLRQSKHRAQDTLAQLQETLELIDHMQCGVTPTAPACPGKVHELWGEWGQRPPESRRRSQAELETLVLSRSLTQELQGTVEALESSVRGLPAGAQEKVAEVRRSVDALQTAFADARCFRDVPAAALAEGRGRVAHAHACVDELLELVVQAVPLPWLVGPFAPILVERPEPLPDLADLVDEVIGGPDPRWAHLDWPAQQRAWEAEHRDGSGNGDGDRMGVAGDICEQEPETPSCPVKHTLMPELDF
Target sequence (Q8WTS1 whole entry, looked up): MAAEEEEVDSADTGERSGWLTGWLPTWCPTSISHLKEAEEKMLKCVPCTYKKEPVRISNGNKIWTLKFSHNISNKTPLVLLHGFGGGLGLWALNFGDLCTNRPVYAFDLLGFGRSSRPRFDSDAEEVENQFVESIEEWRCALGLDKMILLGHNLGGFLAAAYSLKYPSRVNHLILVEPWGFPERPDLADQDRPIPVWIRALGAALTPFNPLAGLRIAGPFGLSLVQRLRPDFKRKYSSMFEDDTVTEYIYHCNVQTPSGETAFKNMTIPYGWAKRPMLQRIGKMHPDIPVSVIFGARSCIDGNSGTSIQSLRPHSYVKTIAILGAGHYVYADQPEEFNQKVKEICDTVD
NadD inh conf: inhibitors of S. aureus NadD, confirmation, biochemical, colorimetric, single concentration | shares compounds with NadD inh | purified S. aureus NadD, colorimetric enzyme assay | inhibition, % at 20 µM | 2,000 compounds, 13% hits | AID 624309, 2012; in the data active = inhibition mostly above about 42%, no sharp cut-off; inactive = mostly below about 42%
rCAG binder conf: small molecules binding CAG repeat RNA – biochemical, fluorescence, confirmation. shares compounds with rCAG RNA binder. r(CAG) RNA repeat, TO-PRO-1 dye displacement fluorescence. inhibition, % at 3 µM. 4,300 compounds, 70% hits;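 active = inhibition above a per-plate cutoff, the mean inhibition of sample wells plus 3 SD, cut at about 35% in these data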;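 also: loss of TO-PRO-1 fluorescence as compound displaces dye from 1x1 AA loop RNA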
dCAG dye counter: displacement of TO-PRO-1 from CAG DNA duplex, counter-screen for rCAG RNA repeat binder project, biochemical, fluorescence, TO-PRO-1 dye, d(CAG) DNA oligo; 4,300 compounds, 94% hits; inhibition, % at 3 µM; d(CAG) DNA oligo TO-PRO-1 dye displacement; shares compounds with rCAG RNA binder;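 active = inhibition above its plate's cutoff, the mean test-well inhibition plus 3 SD, cut at about 4.8% in these data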;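 also: hits displace the dye from DNA and so lower well fluorescence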
dCAG dye DR: inhibitors of DNA CAG/GTC TO-PRO-1 complex, dose response, counter-screen for rCAG RNA repeat binder project, biochemical, fluorescence, TO-PRO-1 dye. shares compounds with rCAG RNA binder. DNA CAG/GTC duplex TO-PRO-1 dye displacement fluorescence. IC50, µM. 250 compounds, 20% hits. AID 686960, 2013; in the data active = IC50 below about 10 µM
Large screens that a line does not name were inactive (follow-up assays come after a bar, where shown). An excerpt weighted towards active compounds, which were near 2.6% of everything screened.

Nc1c(C(=O)Nc2ccc(S(=O)(=O)N3CCCC3)cc2)sc2nc3cc4c(cc3cc12)CCC4	NadD inh 32, rCAG RNA binder 38 | NadD inh conf inactive | rCAG binder conf inactive | dCAG dye counter 16
O=S(=O)(CS(=O)(=O)c1ccccc1Br)c1ccccc1Br	none (no result: HCV core dimer, NadD inh, ABHD5 PLIN5 PPI)
CCOC(=O)[C@]12CCC=C1N(Cc1ccc(Cl)cc1Cl)C(=O)[C@H](CC(=O)NCC13CC4CC(CC(C4)C1)C3)C2	none (no result: HCV core dimer)
Nc1c(C(=O)Nc2ccc(Br)cc2)sc2nc(-c3ccco3)ccc12	NadD inh 51, rCAG RNA binder 51 | NadD inh conf inactive | rCAG binder conf 37 | dCAG dye counter 20
O=C(O)c1ccc(/C=N/NC(=O)c2ccc(CN3c4cccc5cccc(c45)S3(=O)=O)cc2)cc1	NadD inh 30, rCAG RNA binder 67 | NadD inh conf 66 | rCAG binder conf 68 | dCAG dye counter 31
Cc1ccc(C(=O)Nc2cccc([N+](=O)[O-])c2)cc1S(=O)(=O)Nc1ccc(NC(=O)c2ccccc2)cc1	NadD inh 42, rCAG RNA binder 55 | NadD inh conf 38 | rCAG binder conf 41 | dCAG dye counter 21
COC(=O)[C@]12C[C@H](CC(=O)N3CCC(c4ccccc4)CC3)C(=O)N(CCC3=CCCCC3)C1=C[C@H](C(C)C)O[C@@H]2C1CC1	none (no result: HCV core dimer, NadD inh, ABHD5 PLIN5 PPI)
O=C(Nc1cccc(-c2csc(Nc3ccc(Cl)cc3)n2)c1)c1ccccc1	none
O=C(Nc1ccc(S(=O)(=O)Nc2nccs2)cc1)c1cc(-c2ccccc2Cl)nc2ccccc12	NadD inh 67, rCAG RNA binder 76 | NadD inh conf 65 | rCAG binder conf 77 | dCAG dye counter 41
Cc1nn(CCc2nn[nH]n2)c2nc(-c3ccc(Br)cc3)cc(C(F)(F)F)c12	NadD inh 28, rCAG RNA binder 44 | NadD inh conf inactive | rCAG binder conf 71 | dCAG dye counter 25 | dCAG dye DR inactive
CCOC(=O)C1=C(C)N=c2s/c(=C\c3cccc(OCC(=O)O)c3)c(=O)n2C1c1ccccc1OC (configuration not stated)	none
Cc1ccc(Cc2cnc(N3C(=N)SC(c4ccccc4)C3=O)s2)cc1 (configuration not stated)	NadD inh 51, rCAG RNA binder 64 | NadD inh conf inactive | rCAG binder conf 69 | dCAG dye counter 23
Cc1c(NC(=O)Cn2[nH]c(=O)c3ccccc3c2=O)c(=O)n(-c2ccccc2)n1C	none
CCOC(=O)c1ccc(-n2c(O)c(/C=N/NC(=O)C3COc4ccccc4O3)c3ccccc3c2=O)cc1 (configuration not stated)	NadD inh 31, rCAG RNA binder 75 | NadD inh conf inactive | rCAG binder conf 79 | dCAG dye counter 42
CC(/C=N/NC(=O)c1ccc(CN2c3cccc4cccc(c34)S2(=O)=O)cc1)c1ccccc1 (configuration not stated)	none
CS(=O)(=O)c1ccc(C(=O)Nc2nc(-c3ccco3)c(-c3ccco3)s2)cc1	NadD inh 29, rCAG RNA binder 88, ABHD5 PLIN5 PPI 22 (no result: HCV core dimer) | NadD inh conf inactive | rCAG binder conf inactive | dCAG dye counter 16
Cc1[nH]n(-c2ccc(Br)cc2)c(=O)c1C=Nc1ccc(S(=O)(=O)Nc2nccs2)cc1	NadD inh 42, rCAG RNA binder 54 | NadD inh conf inactive | rCAG binder conf 81 | dCAG dye counter 47
CCc1nnc(NS(=O)(=O)c2ccc(N=Cc3c(C)[nH]n(-c4ccc(C)c(C)c4)c3=O)cc2)s1	NadD inh 37, rCAG RNA binder 55 | NadD inh conf 55 | rCAG binder conf 85 | dCAG dye counter 57
CCc1ccc(N(C(=O)CNC(=O)c2ccco2)C(C(=O)NC2CCCC2)c2cccnc2)cc1 (configuration not stated)	none
O=C(N[C@H](Cc1ccccc1)C(=O)NCc1ccc(OC(F)(F)F)cc1)[C@H]1O[C@@H](n2ccc(=O)[nH]c2=O)[C@H](O)[C@@H]1O	none (no result: HCV core dimer, NadD inh, ABHD5 PLIN5 PPI)
CCOc1ccc(C(C)=O)cc1N1C(=O)C2C3C=CC(C3)C2C1=O (configuration not stated)	none (no result: rCAG RNA binder)
CCCC(=O)Nc1nnc(SCC(=O)Nc2nc(C)cs2)s1	none
O=C(NNc1nc2ccc(Cl)cc2s1)c1cc(-c2cccs2)nc2ccccc12	NadD inh 44, rCAG RNA binder 55 | NadD inh conf 48 | rCAG binder conf 50 | dCAG dye counter 25
O=C(Cn1nc(-c2ccccc2)ccc1=O)NCCc1cccc(F)c1	none (no result: HCV core dimer, NadD inh, ABHD5 PLIN5 PPI)
Cc1ccc([C@@H]2CC=C(C(=O)O)[C@H](c3ccc(F)cc3)N2S(=O)(=O)c2ccccc2C)cc1	NadD inh 42, rCAG RNA binder 70 (no result: HCV core dimer) | NadD inh conf inactive | rCAG binder conf 60 | dCAG dye counter 23
COC(=O)[C@]12C[C@H](CC(=O)NCCc3ccccc3OC)C(=O)N(Cc3ccc(Cl)cc3Cl)C1=C[C@H](C1CCCC1)O[C@@H]2C	none (no result: HCV core dimer, NadD inh, ABHD5 PLIN5 PPI)
COc1ccc(C2=NN(C(=O)COC(=O)c3ccc(NC(=O)CC#N)cc3)C(c3ccco3)C2)cc1 (configuration not stated)	NadD inh 37, rCAG RNA binder 35 (no result: HCV core dimer) | NadD inh conf inactive | rCAG binder conf inactive | dCAG dye counter 18
Cc1cc(C)c2nc(NNC(=O)c3cc(-c4cccs4)nc4ccccc34)sc2c1	NadD inh 51, rCAG RNA binder 37 | NadD inh conf inactive | rCAG binder conf 42 | dCAG dye counter 18
CC1(C)O[C@@H]2[C@H](O1)[C@@H](O)C[C@H]2n1cnc2c(Cl)ncnc21	none (no result: HCV core dimer, NadD inh, ABHD5 PLIN5 PPI)
C[C@@H]1ON(C)[C@H]2C[C@H]3c4cc(-c5cccc(Cl)c5)ccc4CCN3C[C@@H]12	none (no result: HCV core dimer, NadD inh, ABHD5 PLIN5 PPI)
NN=C1c2ccccc2C(=O)C1C(=O)C(c1ccccc1)c1ccccc1 (configuration not stated)	NadD inh 30, rCAG RNA binder 45 (no result: HCV core dimer) | NadD inh conf 50 | rCAG binder conf 44 | dCAG dye counter 28
Cc1[nH]n(C(N)=S)c(=O)c1C(c1ccccc1)C(C#N)C#N (configuration not stated)	none
CSC1=NSC2=NC(=O)/C(=C\c3cccs3)C(=N)N12	none
Cc1ccc(NC(=O)CC(=O)c2ccc([N+](=O)[O-])cc2)cc1S(=O)(=O)Nc1cccc(Cl)c1	NadD inh 37, rCAG RNA binder 50 | NadD inh conf inactive | rCAG binder conf 64 | dCAG dye counter 25

Source: PubChem
